Activity, IC50 and Drug uptake data for 22 compounds are collected here from ChEMBL document CHEMBL4145507, “Design, synthesis and biological evaluation of novel indole-benzimidazole hybrids targeting estrogen receptor alpha (ER-α)” (Eur J Med Chem, 2018).

One data set concerns PBMC. The data set is described as follows: Cytotoxicity against human PBMC at 100 uM after 48 hrs by MTT assay. The data set is classed as cell-based. The procedure, abridged: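 PBMCs isolated from fresh blood of a healthy donor, held in RPMI-1640 with 10% FBS and antibiotic at 37 °C, 5% CO2. About 10^4 cells seeded per well, then MTT read-out as for the T47D assay (0.5 mg/ml MTT, 4 h, acidified DMSO, 570/620 nm).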
(Formazan colour is commonly taken as a measure of viable cells.)

In another data set the target is T1, Estrogen receptor (Homo sapiens, UniProt P03372).
T1 sequence (P03372 whole entry): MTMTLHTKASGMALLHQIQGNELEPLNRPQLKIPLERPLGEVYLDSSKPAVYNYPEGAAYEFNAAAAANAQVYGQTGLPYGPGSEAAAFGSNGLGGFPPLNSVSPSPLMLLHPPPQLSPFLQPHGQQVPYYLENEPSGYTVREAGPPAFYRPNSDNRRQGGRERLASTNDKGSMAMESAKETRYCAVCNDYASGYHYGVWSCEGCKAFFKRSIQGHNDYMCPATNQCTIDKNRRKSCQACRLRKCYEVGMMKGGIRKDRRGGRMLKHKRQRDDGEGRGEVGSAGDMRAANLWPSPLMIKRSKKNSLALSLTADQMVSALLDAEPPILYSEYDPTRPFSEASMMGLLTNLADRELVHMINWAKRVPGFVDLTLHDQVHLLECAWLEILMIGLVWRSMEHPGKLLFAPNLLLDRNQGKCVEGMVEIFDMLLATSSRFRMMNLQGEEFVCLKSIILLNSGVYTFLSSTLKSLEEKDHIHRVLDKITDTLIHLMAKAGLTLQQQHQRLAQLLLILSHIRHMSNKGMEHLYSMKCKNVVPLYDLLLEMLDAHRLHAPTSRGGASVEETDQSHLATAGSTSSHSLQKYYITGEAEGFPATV
In words: Displacement of fluoromone TM from recombinant human ERalpha after 2 hrs by fluorescence polarization analysis. The procedure, abridged:
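Fluorescence polarization kit: serially DMSO-diluted compound mixed with recombinant human ERα/Fluormone ES2 complex, at least 2 h at room temperature in the dark. Controls were oestradiol for minimum polarization and free tracer. Percent inhibition normalized; IC50 from non-linear regression as the concentration displacing half of the bound ligand.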
For orientation: In fluorescence polarisation assays a small probe gives low polarisation when free and higher when bound to something large.

In data set [1] the test system is T47D. In words: Antiproliferative activity against human T47D cells after 48 hrs by MTT assay.
The nature of data set [2]: Drug uptake in human T47D cell cytosol at 5 uM after 24 hrs by confocal laser scanning microscopic method. The data set is classed as ADME, subcellular.
Data set [3] in a line: Drug uptake in human T47D cell nucleus at 5 uM after 24 hrs by confocal laser scanning microscopic method. The data set is classed as ADME, subcellular.
A short description of data set [4]: Drug uptake in human T47D cell plasma membrane at 5 uM after 24 hrs by confocal laser scanning microscopic method. The data set is classed as ADME, cell membranes.
The test system of data set [5] is T47D. The data set is described as follows: Downregulation of ERalpha mRNA levels in human T47D cells at 5 uM after 48 hrs by semi-quantitative RT-PCR analysis. In kind it is functional, cell-based. The procedure, abridged:
(§1)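 T47D cells exposed 48 h; total RNA extracted with TRIzol, checked by NanoDrop and denaturing agarose gel, then reverse transcribed. ERα transcript amplified, run on agarose gel and quantified by densitometry, normalized to GAPDH; representative of three experiments.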

For data set [6], the system named is T47D. In words: Downregulation of ERalpha protein levels in human T47D cells at 5 uM after 48 hrs by Western blot analysis. In kind it is functional. A digest of the protocol: (§2)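 T47D cells exposed 48 h, lysed in modified RIPA (50 mM Tris-HCl pH 7.4, 150 mM NaCl, 1 mM EDTA, 1% NP-40, protease inhibitors), protein by Bradford. 50 µg protein run on 10% SDS-PAGE, transferred to nitrocellulose, blocked with 5% milk, probed overnight at 4 °C with rabbit anti-ERα (HC-20), HRP secondary, ECL detection. Normalized to β-actin; three experiments.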

The subject of data set [7] is T47D. In words: Downregulation of ERalpha mRNA levels in human T47D cells at 15 uM after 48 hrs by semi-quantitative RT-PCR analysis. In kind it is functional, cell-based. The procedure, abridged: as §1
In data set [8] the test system is T47D. The data set is described as follows: Downregulation of ERalpha protein levels in human T47D cells at 15 uM after 48 hrs by Western blot analysis. In kind it is functional. The procedure, abridged: as §2
In general terms: Immunoblotting shows a protein as a band on a membrane.

A short description of data set [9]: Drug uptake in human T47D cell nucleus at 15 uM after 24 hrs by confocal laser scanning microscopic method. In kind it is ADME, subcellular.
Data set [10] is described as follows: Drug uptake in human T47D cell plasma membrane at 15 uM after 24 hrs by confocal laser scanning microscopic method. In kind it is ADME, cell membranes.
Data set [11] can be described thus: Drug uptake in human T47D cell cytosol at 15 uM after 24 hrs by confocal laser scanning microscopic method. The data set is classed as ADME, subcellular.

Activity calls are given as the source filed them. No cut-off for these calls is given here.

As usually defined, the IC50 is the point on the concentration scale where inhibition reaches its midpoint.

As for `O=C(c1ccccc1)c1ccc2[nH]c(-c3cc4ccccc4[nH]3)nc2c1`, in the data set with PBMC, the Activity result was “Non-Toxic”. Besides, on Estrogen receptor, the IC50 worked out at 0.0469 µM.

For `c1ccc2[nH]c(-c3nc4cccnc4[nH]3)cc2c1`, the Activity result with PBMC is “Non-Toxic”.

As to `Brc1ccc2[nH]c(-c3cc4ccccc4[nH]3)nc2c1`, the figures for the IC50 in the data set on T47D [1] and at Estrogen receptor were 4.99 µM and 0.0804 µM, respectively. For the same compound, the values for the Activity entry with PBMC and with T47D [6] were “Non-Toxic” and 27.5%, respectively. For the same compound, the Drug uptake entry in data set [2] is “Active”; in data set [3], “Not Active”; in data set [4], “Active”. Also, the result with T47D [5] was Active.

With `O=C(c1ccccc1)c1ccc2[nH]c(-c3cc4ccccc4n3Cc3ccccc3)nc2c1`, the Activity entry with PBMC is recorded as “Non-Toxic”.

Regarding `c1ccc(Cn2c(-c3nc4ccccc4[nH]3)cc3ccccc32)cc1`, the results for the IC50 in the data set with T47D [1] and on Estrogen receptor were 21.4 µM and 0.259 µM, respectively. The Activity entry in the data set on PBMC was “Non-Toxic”.

As to `Cc1cc(C)c2nc(-c3cc4ccccc4n3Cc3ccccc3)[nH]c2c1`, the values for the IC50 in the data set on T47D [1] and on Estrogen receptor were 21.8 µM and 0.0331 µM, respectively. For the same compound, the Activity result in the data set on PBMC was “Non-Toxic”.

Regarding `c1ccc2[nH]c(-c3nc4ccccc4[nH]3)cc2c1`, the IC50 in the data set with T47D [1] stood at 6.2 µM. In addition, the Activity result in the data set with PBMC was “Non-Toxic”.

For `Cc1c(-c2ccc(O)cc2)n(Cc2ccc(OCCN3CCCCCC3)cc2)c2ccc(O)cc12`, in the data set with T47D [7], the result was Active.

On to `Brc1cnc2[nH]c(-c3cc4ccccc4[nH]3)nc2c1`, for which, in the data set with T47D [1], the IC50 is 21 µM. In the data set on PBMC, the Activity result is listed as “Non-Toxic”.

For the compound `BrC1=CN2NC(c3cc4ccccc4[nH]3)=NC2N=C1` (configuration not stated), half-maximal inhibition in the data set on T47D [1] (IC50) required 24.4 µM. Moreover, the Activity entry in the data set on PBMC is “Non-Toxic”.

`c1ccc2[nH]c(C3=Nc4cccc5cccc(c45)N3)cc2c1`: the IC50 with T47D [1] is 20.5 µM; on Estrogen receptor, 0.202 µM. The Activity entry in the data set with PBMC is recorded as “Non-Toxic”.

The compound `Clc1cc2nc(-c3cc4ccccc4[nH]3)[nH]c2cc1Cl` had an IC50 in the data set with T47D [1] of 21.2 µM. In addition, the Activity entry with PBMC was “Non-Toxic”.

`c1ccc2cc3[nH]c(-c4cc5ccccc5[nH]4)nc3cc2c1` had an IC50 in the data set on T47D [1] of 23.4 µM. Besides, the Activity result with PBMC is “Non-Toxic”.

Consider `Clc1cc2nc(-c3cc4ccccc4n3Cc3ccccc3)[nH]c2cc1Cl`, for which the IC50 worked out at 22.5 µM in the data set with T47D [1] and 0.0767 µM on Estrogen receptor. Further, the Activity result with PBMC was “Non-Toxic”.

For `Brc1ccc2[nH]c(-c3cc4ccccc4n3Cc3ccccc3)nc2c1`, the IC50 stood at 15.5 µM with T47D [1] and 0.0736 µM at Estrogen receptor. The Activity entry in the data set with PBMC is reported as “Non-Toxic”; with T47D [8], 57.42%. Also, in the data set with T47D [7], the result was Active. The Drug uptake result in data set [9] is “Not Active”; in data set [10] it was “Active”; in [11], “Active”.

For `BrC1=CN2NC(c3cc4ccccc4n3Cc3ccccc3)=NC2N=C1` (configuration not stated), the Activity entry in the data set on PBMC is given as “Non-Toxic”. Also, the IC50 at Estrogen receptor came to 0.539 µM.

For the compound `c1ccc(Cn2c(-c3nc4cccnc4[nH]3)cc3ccccc32)cc1`, the Activity entry in the data set with PBMC was “Non-Toxic”.

Compound `Cc1cc(C)c2nc(-c3cc4ccccc4[nH]3)[nH]c2c1` came in with an IC50 in the data set on T47D [1] of 24.8 µM. For the same compound, the Activity entry in the data set on PBMC is listed as “Non-Toxic”.

For `Cc1cccc2[nH]c(-c3cc4ccccc4[nH]3)nc12`, the half-maximal inhibitory concentration (IC50) in the data set with T47D [1] was determined as 8.9 µM; on Estrogen receptor, 0.192 µM. Further, the Activity result with PBMC is listed as “Non-Toxic”.

In the case of `Cc1cccc2[nH]c(-c3cc4ccccc4n3Cc3ccccc3)nc12`, the Activity entry in the data set with PBMC was “Non-Toxic”. The IC50 on Estrogen receptor came to 0.387 µM.

As to `Brc1cnc2[nH]c(-c3cc4ccccc4n3Cc3ccccc3)nc2c1`, the Activity result in the data set with PBMC is listed as “Non-Toxic”. Also, at Estrogen receptor, the IC50 stood at 0.3 µM.

In the data set with T47D [1], `c1ccc(Cn2c(-c3nc4cc5ccccc5cc4[nH]3)cc3ccccc32)cc1` displayed an IC50 of 13.4 µM. Further, the Activity result with PBMC is “Non-Toxic”.
